What all share (format): functional
One test concerns Nakaseomyces glabratus. Briefly: Antimicrobial activity against Candida glabrata ATCC 18804 by broth dilution method. For orientation: Broth dilution looks for growth in wells or tubes with falling amounts of substance.
Another test has as its system Candida parapsilosis. Briefly: Antimicrobial activity against Candida parapsilosis ATCC 90030 by broth dilution method. To be noted: Lodderomyces parapsilosis.
For test [1], the system named is Staphylococcus epidermidis. Briefly: Antimicrobial activity against Staphylococcus epidermidis ATCC 12228 by broth dilution method. Particulars: for MIC: Staphylococcus epidermidis, ATCC 12228.
Test [2] has as its system Escherichia coli. In words: Antimicrobial activity against Escherichia coli ATCC 11229 by broth dilution method. Particulars: for MIC: Escherichia coli, ATCC 11229.
Another test concerns Pseudomonas aeruginosa. In words: Antimicrobial activity against Pseudomonas aeruginosa ATCC 27853 by broth dilution method.
Test [3] deals with Staphylococcus aureus. Briefly: Antimicrobial activity against Staphylococcus aureus ATCC 29213 by broth dilution method. To be noted: for MIC: Staphylococcus aureus, ATCC 29213.
Another test relates to Candida tropicalis. In words: Antimicrobial activity against Candida tropicalis ATCC 750 by broth dilution method.
Another test has as its system Candida albicans. Briefly: Antimicrobial activity against Candida albicans ATCC 22019 by broth dilution method.
Test [4] relates to Staphylococcus aureus. In words: Bactericidal activity against methicillin-resistant Staphylococcus aureus clinical isolate 236 after 24 hrs. To be noted: isolate 236, 24 h. A digest of the protocol: (§1)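 Bactericidal concentration: 0.1 ml from wells at the MIC dilution and the dilutions on either side was streaked onto tryptic soy agar and incubated 24 h. It was taken as the lowest drug concentration giving no growth (100% killing).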

Test [5] concerns Staphylococcus aureus. In words: Bactericidal activity against methicillin-resistant Staphylococcus aureus clinical isolate 264 after 24 hrs. To be noted: isolate 264, 24 h. A digest of the protocol:
as §1

The test system of test [6] is Staphylococcus aureus. In words: Antimicrobial activity against methicillin-resistant Staphylococcus aureus clinical isolate 236 by broth dilution method.
The test system of test [7] is Staphylococcus aureus. In words: Antimicrobial activity against methicillin-resistant Staphylococcus aureus clinical isolate 225 by broth dilution method.
Test [8] has as its system Staphylococcus epidermidis. In words: Bactericidal activity against Staphylococcus epidermidis ATCC 12228 after 24 hrs. To be noted: ATCC 12228, 24 h. A digest of the protocol: (§2)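 MBC: after MIC determination, 0.1 ml from the MIC well and from two dilutions either side streaked on tryptic soy agar, incubated 24 h; MBC taken as lowest concentration giving no growth (100% kill).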

In test [9] the test system is Staphylococcus aureus. Briefly: Antimicrobial activity against methicillin-resistant Staphylococcus aureus clinical isolate 178 by broth dilution method.
Test [10] has as its system Staphylococcus aureus. Briefly: Bactericidal activity against methicillin-resistant Staphylococcus aureus clinical isolate 260 after 24 hrs. To be noted: isolate 260, 24 h. A digest of the protocol:
as §1

The subject of test [11] is Staphylococcus aureus. Briefly: Antimicrobial activity against methicillin-resistant Staphylococcus aureus clinical isolate 207 by broth dilution method.
Test [12] relates to Staphylococcus aureus. Briefly: Antimicrobial activity against methicillin-resistant Staphylococcus aureus clinical isolate 235 by broth dilution method.
The test system of test [13] is Staphylococcus aureus. In words: Antimicrobial activity against methicillin-resistant Staphylococcus aureus clinical isolate 205 by broth dilution method.
The test system of test [14] is Staphylococcus aureus. In words: Bactericidal activity against methicillin-resistant Staphylococcus aureus clinical isolate 238 after 24 hrs. Particulars: isolate 238, 24 h. A digest of the protocol:
as §1

For test [15], the system named is Staphylococcus aureus. Briefly: Antimicrobial activity against methicillin-resistant Staphylococcus aureus clinical isolate 232 by broth dilution method.
Test [16] has as its system Staphylococcus aureus. Briefly: Antimicrobial activity against methicillin-resistant Staphylococcus aureus clinical isolate 237 by broth dilution method.
The test system of test [17] is Staphylococcus aureus. Briefly: Antimicrobial activity against methicillin-resistant Staphylococcus aureus clinical isolate 176 by broth dilution method.
The test system of test [18] is Staphylococcus aureus. Briefly: Antimicrobial activity against methicillin-resistant Staphylococcus aureus clinical isolate 255 by broth dilution method.
Test [19] relates to Staphylococcus aureus. In words: Antimicrobial activity against methicillin-resistant Staphylococcus aureus clinical isolate 260 by broth dilution method.
In test [20] the test system is Staphylococcus aureus. In words: Antimicrobial activity against methicillin-resistant Staphylococcus aureus clinical isolate 215 by broth dilution method.
Test [21] concerns Staphylococcus aureus. In words: Bactericidal activity against methicillin-resistant Staphylococcus aureus clinical isolate 237 after 24 hrs. Particulars: isolate 237, 24 h. A digest of the protocol: as §1
In test [22] the test system is Staphylococcus aureus. Briefly: Antimicrobial activity against methicillin-resistant Staphylococcus aureus clinical isolate 257 by broth dilution method.
Test [23] relates to Staphylococcus aureus. Briefly: Bactericidal activity against methicillin-resistant Staphylococcus aureus clinical isolate 232 after 24 hrs. Particulars: isolate 232, 24 h. A digest of the protocol:
as §1

Test [24] deals with Staphylococcus aureus. In words: Bactericidal activity against methicillin-resistant Staphylococcus aureus clinical isolate 231 after 24 hrs. Particulars: isolate 231, 24 h. A digest of the protocol:
as §1

Test [25] relates to Staphylococcus aureus. Briefly: Bactericidal activity against methicillin-resistant Staphylococcus aureus clinical isolate 218 after 24 hrs. To be noted: isolate 218, 24 h. A digest of the protocol: as §1
Test [26] relates to Staphylococcus aureus. Briefly: Bactericidal activity against methicillin-resistant Staphylococcus aureus clinical isolate 255 after 24 hrs. Particulars: isolate 255, 24 h. A digest of the protocol: as §1
In test [27] the test system is Staphylococcus aureus. Briefly: Bactericidal activity against Staphylococcus aureus ATCC 29213 after 24 hrs. To be noted: ATCC 29213, 24 h. A digest of the protocol: as §1
The subject of test [28] is Staphylococcus aureus. In words: Antimicrobial activity against methicillin-resistant Staphylococcus aureus clinical isolate 231 by broth dilution method.
The test system of test [29] is Escherichia coli. In words: Bactericidal activity against Escherichia coli ATCC 11229 after 24 hrs. To be noted: ATCC 11229, 24 h. A digest of the protocol: as §2
The test system of test [30] is Staphylococcus aureus. In words: Antimicrobial activity against methicillin-resistant Staphylococcus aureus clinical isolate 218 by broth dilution method.
For test [31], the system named is Staphylococcus aureus. In words: Bactericidal activity against methicillin-resistant Staphylococcus aureus clinical isolate 225 after 24 hrs. To be noted: isolate 225, 24 h. A digest of the protocol: as §1
Test [32] has as its system Staphylococcus aureus. In words: Bactericidal activity against methicillin-resistant Staphylococcus aureus clinical isolate 235 after 24 hrs. Particulars: isolate 235, 24 h. A digest of the protocol:
as §1

The subject of test [33] is Staphylococcus aureus. Briefly: Bactericidal activity against methicillin-resistant Staphylococcus aureus clinical isolate 257 after 24 hrs. Particulars: isolate 257, 24 h. A digest of the protocol:
as §1

For test [34], the system named is Staphylococcus aureus. Briefly: Antimicrobial activity against methicillin-resistant Staphylococcus aureus clinical isolate 264 by broth dilution method.
Test [35] relates to Staphylococcus aureus. Briefly: Antimicrobial activity against methicillin-resistant Staphylococcus aureus clinical isolate 259 by broth dilution method.
Test [36] concerns Staphylococcus aureus. In words: Bactericidal activity against methicillin-resistant Staphylococcus aureus clinical isolate 212 after 24 hrs. To be noted: isolate 212, 24 h. A digest of the protocol:
as §1

The subject of test [37] is Staphylococcus aureus. In words: Antimicrobial activity against methicillin-resistant Staphylococcus aureus clinical isolate 227 by broth dilution method.
The test system of test [38] is Staphylococcus aureus. In words: Antimicrobial activity against methicillin-resistant Staphylococcus aureus clinical isolate 212 by broth dilution method.
Test [39] deals with Staphylococcus aureus. In words: Antimicrobial activity against methicillin-resistant Staphylococcus aureus clinical isolate 195 by broth dilution method.
Test [40] has as its system Staphylococcus aureus. In words: Antimicrobial activity against methicillin-resistant Staphylococcus aureus clinical isolate by broth dilution method.
Test [41] deals with Staphylococcus aureus. In words: Bactericidal activity against methicillin-resistant Staphylococcus aureus clinical isolate 259 after 24 hrs. Particulars: isolate 259, 24 h. A digest of the protocol:
as §1

Test [42] deals with Staphylococcus aureus. In words: Antimicrobial activity against methicillin-resistant Staphylococcus aureus clinical isolate 238 by broth dilution method.

A value given as a limit tells only on which side of the number the result lay.

Here are results for 3 compounds from ChEMBL document CHEMBL2380298, “Synthesis and antimicrobial activity of novel amphiphilic aromatic amino alcohols” (2013).

Take `CCCCOc1ccc(CNC(CO)(CO)CO)cc1.Cl`: the MIC in the test on Nakaseomyces glabratus is 512 µg/mL; in the test with Candida parapsilosis, greater than 512 µg/mL; in [1] it was 512 µg/mL; against Escherichia coli [2], 1020 µg/mL; in the test on Pseudomonas aeruginosa, 512 µg/mL; in the test on Staphylococcus aureus [3], 1020 µg/mL. In the test on Candida tropicalis, this compound registered an MIC greater than 512 µg/mL. Also, the “-logMIC” value was 2.79 in [1], 2.49 in the test on Escherichia coli [2] and 2.49 in the test with Staphylococcus aureus [3].
For the compound `CCCCCCOc1ccc(CNC(CO)(CO)CO)cc1.Cl`, the MIC was 256 µg/mL against Nakaseomyces glabratus; greater than 512 µg/mL against Candida parapsilosis; 128 µg/mL in test [1]; 256 µg/mL against Escherichia coli [2]; 512 µg/mL against Pseudomonas aeruginosa; 128 µg/mL in the test on Staphylococcus aureus [3]. In addition, the MIC against Candida tropicalis was greater than 512 µg/mL. Moreover, the “-logMIC” value was 3.43 in test [1], 3.13 in the test with Escherichia coli [2] and 3.45 with Staphylococcus aureus [3].
As to `CCCCCCCCOc1ccc(CNC(CO)(CO)CO)cc1.Cl`, the MIC against Candida albicans turned out to be 4 µg/mL; against Staphylococcus aureus [6] it was 16 µg/mL; against Staphylococcus aureus [7] it was 128 µg/mL; in the test with Staphylococcus aureus [9] it was 128 µg/mL; against Staphylococcus aureus [11] it was 64 µg/mL; against Staphylococcus aureus [12] it was 16 µg/mL. The MIC against Staphylococcus aureus [13] was found to be 16 µg/mL; in the test with Staphylococcus aureus [15], 16 µg/mL; against Staphylococcus aureus [16], 16 µg/mL; with Nakaseomyces glabratus it was 8 µg/mL; in the test with Staphylococcus aureus [17] it was 32 µg/mL; against Staphylococcus aureus [18], 8 µg/mL. Further, the MIC against Staphylococcus aureus [19] worked out at 16 µg/mL; in the test on Candida parapsilosis, 32 µg/mL; with Staphylococcus aureus [20], 16 µg/mL; in the test on Staphylococcus aureus [22], 8 µg/mL; with Staphylococcus aureus [28], 16 µg/mL; in test [1], 16 µg/mL. Also, the minimum inhibitory concentration (MIC) against Escherichia coli [2] is 32 µg/mL; in the test on Pseudomonas aeruginosa it was greater than 256 µg/mL; in the test on Staphylococcus aureus [30] it was 16 µg/mL; against Staphylococcus aureus [3], 8 µg/mL; in the test on Staphylococcus aureus [34] it was 8 µg/mL; against Staphylococcus aureus [35], 8 µg/mL. Besides, the MIC was 32 µg/mL in the test with Staphylococcus aureus [37]; 32 µg/mL in the test with Staphylococcus aureus [38]; 32 µg/mL in the test with Candida tropicalis; 32 µg/mL against Staphylococcus aureus [39]; 16 µg/mL in the test with Staphylococcus aureus [42]. For the same compound, the MBC came out at 32 µg/mL against Staphylococcus aureus [4]; 64 µg/mL with Staphylococcus aureus [5]; 128 µg/mL in [8]; 32 µg/mL in the test on Staphylococcus aureus [10]; 16 µg/mL with Staphylococcus aureus [14]; 16 µg/mL in the test with Staphylococcus aureus [21]. For the same compound, the MBC came to 16 µg/mL in the test on Staphylococcus aureus [23]; 16 µg/mL with Staphylococcus aureus [24]; 128 µg/mL against Staphylococcus aureus [25]; 8 µg/mL in the test on Staphylococcus aureus [26]; 32 µg/mL against Staphylococcus aureus [27]; 32 µg/mL against Escherichia coli [29]. Besides, the MBC with Staphylococcus aureus [31] is 512 µg/mL; against Staphylococcus aureus [32], 32 µg/mL; against Staphylococcus aureus [33], 8 µg/mL; with Staphylococcus aureus [36], 128 µg/mL; against Staphylococcus aureus [41], 8 µg/mL. In addition, the “-logMIC” value worked out at 4.37 in [1], 4.06 with Escherichia coli [2], 3.67 in the test on Staphylococcus aureus [3] and 4.287 in the test with Staphylococcus aureus [40]. Besides, the MIC50 in the test with Staphylococcus aureus [40] (Staphylococcus aureus) turned out to be 16 µg/mL. For the same compound, the MIC90 against Staphylococcus aureus [40] (Staphylococcus aureus) came out at 64 µg/mL.

In general, MIC refers to the lowest concentration found to suppress growth. A low value points to a more susceptible organism. A word on the MBC: it is the lowest tested concentration that kills the bacteria rather than only halting them. High values mean weaker bactericidal potency, low ones greater bactericidal potency. One may read the MIC50 as an inhibitory concentration at the 50% level, which refers to growth in some studies and to a panel of isolates in others. A low value points to higher susceptibility. The term MIC90 denotes an inhibitory concentration at the 90% level, which refers to growth in some studies and to a panel of isolates in others.
